Source: ChEMBL document CHEMBL4118073, “Evaluation of the antidepressant therapeutic potential of isocyanine and pseudoisocyanine analogues of the organic cation decynium-22” (Eur J Med Chem, 2017)

Key:
Mus musculus [1] = assay: Anti-depressant-like activity in mouse assessed as time spent immobile at 1 mg/kg, ip administered 60 mins prior to testing measured for 6 mins by tail suspension test (reference value: 186.9 +/- 13.2 secs); format: functional
Mus musculus [2] = assay: Toxicity in mouse assessed as suppression of locomotion at 10 mg/kg, ip measured for 5 mins; format: organism-based; conditions: in vivo
Mus musculus [3] = assay: Toxicity in mouse assessed as suppression of locomotion at 0.1 mg/kg, ip measured for 5 mins; format: organism-based; conditions: in vivo
alpha1 adrenoceptor [4] = biological target: T1, alpha1 adrenoceptor (Mus musculus, UniProt P97714+P97717+P97718); assay: Displacement of [3H]prazosin from alpha1 adrenoceptor in C57BL/6 mouse hippocampal homogenates assessed as remaining receptor bound [3H]prazosin levels at 0.01 uM after 40 mins by liquid scintillation counting method relative to control; conditions: probe [3H]prazosin, read-out: Activity
T1 sequence (P97714 whole entry): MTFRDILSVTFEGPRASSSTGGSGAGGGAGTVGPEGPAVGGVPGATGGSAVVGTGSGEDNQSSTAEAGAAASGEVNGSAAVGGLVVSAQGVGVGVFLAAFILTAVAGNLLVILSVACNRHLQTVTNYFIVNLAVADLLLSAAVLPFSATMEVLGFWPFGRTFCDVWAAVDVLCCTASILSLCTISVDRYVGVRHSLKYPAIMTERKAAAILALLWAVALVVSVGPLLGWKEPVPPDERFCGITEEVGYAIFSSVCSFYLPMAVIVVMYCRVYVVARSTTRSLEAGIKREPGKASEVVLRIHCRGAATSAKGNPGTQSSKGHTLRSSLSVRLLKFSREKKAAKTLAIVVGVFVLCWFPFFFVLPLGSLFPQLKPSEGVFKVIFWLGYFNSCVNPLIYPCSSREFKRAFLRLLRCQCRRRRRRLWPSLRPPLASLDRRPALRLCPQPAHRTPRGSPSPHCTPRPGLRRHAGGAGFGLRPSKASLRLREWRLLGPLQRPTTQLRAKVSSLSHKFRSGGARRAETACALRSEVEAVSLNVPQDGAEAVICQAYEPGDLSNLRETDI
T1 sequence (P97717 whole entry): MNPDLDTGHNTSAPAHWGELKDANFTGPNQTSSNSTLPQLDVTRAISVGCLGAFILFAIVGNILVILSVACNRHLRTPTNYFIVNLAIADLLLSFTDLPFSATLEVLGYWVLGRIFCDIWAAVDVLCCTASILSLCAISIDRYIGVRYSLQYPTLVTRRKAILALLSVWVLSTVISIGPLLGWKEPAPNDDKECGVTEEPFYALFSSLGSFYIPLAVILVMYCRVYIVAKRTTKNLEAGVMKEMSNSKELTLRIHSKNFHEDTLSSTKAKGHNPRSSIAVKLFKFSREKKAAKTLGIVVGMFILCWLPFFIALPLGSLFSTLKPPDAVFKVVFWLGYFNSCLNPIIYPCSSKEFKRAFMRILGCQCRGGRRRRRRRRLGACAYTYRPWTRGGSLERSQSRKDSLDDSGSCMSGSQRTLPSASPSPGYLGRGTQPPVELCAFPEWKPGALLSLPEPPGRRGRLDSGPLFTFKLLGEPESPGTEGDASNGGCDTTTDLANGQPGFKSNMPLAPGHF
T1 sequence (P97718 whole entry): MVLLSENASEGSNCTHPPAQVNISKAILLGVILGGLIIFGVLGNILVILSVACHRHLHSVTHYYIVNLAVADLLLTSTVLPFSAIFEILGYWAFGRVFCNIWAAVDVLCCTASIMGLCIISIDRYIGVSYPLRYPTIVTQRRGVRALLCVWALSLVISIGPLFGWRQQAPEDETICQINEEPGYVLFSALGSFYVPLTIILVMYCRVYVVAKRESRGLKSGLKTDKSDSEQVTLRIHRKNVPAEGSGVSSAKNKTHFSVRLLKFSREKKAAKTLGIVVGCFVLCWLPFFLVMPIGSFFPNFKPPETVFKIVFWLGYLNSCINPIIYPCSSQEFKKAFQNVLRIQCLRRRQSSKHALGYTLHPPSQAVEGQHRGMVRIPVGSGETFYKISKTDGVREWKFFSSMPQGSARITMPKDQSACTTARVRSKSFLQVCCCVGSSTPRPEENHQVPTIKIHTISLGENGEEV
Procedure, shortened: (§1)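 Mouse hippocampal homogenate incubated with 1.5 nM [³H]prazosin and competing ligand across a concentration series. Bound radioligand was expressed as displacement relative to control. IC₅₀ was obtained from non-linear regression fitting of concentration-effect curves, and curve fits were compared with tamsulosin.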

alpha1 adrenoceptor [5] = biological target: T1, alpha1 adrenoceptor; assay: Displacement of [3H]prazosin from alpha1 adrenoceptor in C57BL/6 mouse hippocampal homogenates assessed as remaining receptor bound [3H]prazosin levels at 10 uM after 40 mins by liquid scintillation counting method relative to control; conditions: probe [3H]prazosin, read-out: Activity; procedure, shortened: as §1
alpha1 adrenoceptor [6] = biological target: T1, alpha1 adrenoceptor; assay: Displacement of [3H]prazosin from alpha1 adrenoceptor in C57BL/6 mouse hippocampal homogenates assessed as remaining receptor bound [3H]prazosin levels at 0.1 uM after 40 mins by liquid scintillation counting method relative to control; conditions: probe [3H]prazosin, read-out: Activity; procedure, shortened: as §1
alpha1 adrenoceptor [7] = biological target: T1, alpha1 adrenoceptor; assay: Displacement of [3H]prazosin from alpha1 adrenoceptor in C57BL/6 mouse hippocampal homogenates assessed as remaining receptor bound [3H]prazosin levels at 100 uM after 40 mins by liquid scintillation counting method relative to control; conditions: probe [3H]prazosin, read-out: Activity; procedure, shortened: as §1
alpha1 adrenoceptor [8] = biological target: T1, alpha1 adrenoceptor; assay: Displacement of [3H]prazosin from alpha1 adrenoceptor in C57BL/6 mouse hippocampal homogenates assessed as remaining receptor bound [3H]prazosin levels at 1 uM after 40 mins by liquid scintillation counting method relative to control; conditions: probe [3H]prazosin, read-out: Activity; procedure, shortened: as §1
Mus musculus [9] = assay: Toxicity in mouse assessed as suppression of locomotion at 1 mg/kg, ip measured for 5 mins; format: organism-based; conditions: in vivo
alpha1 adrenoceptor [10] = biological target: T1, alpha1 adrenoceptor; assay: Displacement of [3H]prazosin from alpha1 adrenoceptor in C57BL/6 mouse hippocampal homogenates assessed as remaining receptor bound [3H]prazosin levels at 0.001 uM after 40 mins by liquid scintillation counting method relative to control; conditions: probe [3H]prazosin, read-out: Activity; procedure, shortened: as §1
Mus musculus [11] = assay: Anti-depressant-like activity in mouse assessed as time spent immobile at 0.1 mg/kg, ip administered 60 mins prior to testing measured for 6 mins by tail suspension test (reference value: 186.9 +/- 13.2 secs); format: functional
Mus musculus [12] = assay: Toxicity in mouse assessed as mortality at 10 mg/kg, ip measured for 5 mins; format: organism-based; conditions: in vivo
Procedure, shortened: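 Mice were given an intraperitoneal injection of the compound, with D-22 dosed over 0.01–10.0 mg/kg and analogues at equivalent doses. Each mouse was placed at once in an infrared beam-break activity chamber. Beam breaks were counted per 5 min period over a four-hour session, and deaths at the 10 mg/kg dose were recorded in the locomotor dose groups.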

Mus musculus [13] = assay: Anti-depressant-like activity in mouse assessed as time spent immobile at 3.2 mg/kg, ip administered 60 mins prior to testing measured for 6 mins by tail suspension test (reference value: 186.9 +/- 13.2 secs); format: functional
[14] = biological target: T2, Alpha-1 adrenergic receptor (Mus musculus, UniProt P97714+P97717+P97718); assay: Displacement of [3H]prazosin from alpha1 adrenoceptor in C57BL/6 mouse hippocampal homogenates after 40 mins by liquid scintillation counting method; procedure, shortened: as §1
T2 sequence (P97714 whole entry): T1 sequence (P97714 whole entry)
T2 sequence (P97717 whole entry): T1 sequence (P97717 whole entry)
T2 sequence (P97718 whole entry): T1 sequence (P97718 whole entry)

alpha1 adrenoceptor [15] = biological target: T1, alpha1 adrenoceptor; assay: Displacement of [3H]prazosin from alpha1 adrenoceptor in C57BL/6 mouse hippocampal homogenates assessed as remaining receptor bound [3H]prazosin levels at 0.0001 uM after 40 mins by liquid scintillation counting method relative to control; conditions: probe [3H]prazosin, read-out: Activity; procedure, shortened: as §1
alpha1 adrenoceptor [16] = biological target: T1, alpha1 adrenoceptor; assay: Displacement of [3H]prazosin from alpha1 adrenoceptor in C57BL/6 mouse hippocampal homogenates assessed as remaining receptor bound [3H]prazosin levels at 0.003 uM after 40 mins by liquid scintillation counting method relative to control; conditions: probe [3H]prazosin, read-out: Activity; procedure, shortened: as §1
alpha1 adrenoceptor [17] = biological target: T1, alpha1 adrenoceptor; assay: Displacement of [3H]prazosin from alpha1 adrenoceptor in C57BL/6 mouse hippocampal homogenates assessed as remaining receptor bound [3H]prazosin levels at 30 uM after 40 mins by liquid scintillation counting method relative to control; conditions: probe [3H]prazosin, read-out: Activity; procedure, shortened: as §1
alpha1 adrenoceptor [18] = biological target: T1, alpha1 adrenoceptor; assay: Displacement of [3H]prazosin from alpha1 adrenoceptor in C57BL/6 mouse hippocampal homogenates assessed as remaining receptor bound [3H]prazosin levels at 0.3 uM after 40 mins by liquid scintillation counting method relative to control; conditions: probe [3H]prazosin, read-out: Activity; procedure, shortened: as §1

IC50 [14] | activity at 40 min, 0.003 µM (alpha1 adrenoceptor [16]) | activity at 40 min, 30 µM (alpha1 adrenoceptor [17]) | activity at 40 min, 0.3 µM (alpha1 adrenoceptor [18]) | SMILES | Time (Mus musculus [1]) | Activity (Mus musculus [2]) | Activity (Mus musculus [3]) | activity at 40 min, 0.01 µM (alpha1 adrenoceptor [4]) | activity at 40 min, 10 µM (alpha1 adrenoceptor [5]) | activity at 40 min, 0.1 µM (alpha1 adrenoceptor [6]) | activity at 40 min, 100 µM (alpha1 adrenoceptor [7]) | activity at 40 min, 1 µM (alpha1 adrenoceptor [8]) | Activity (Mus musculus [9]) | activity at 40 min, 0.001 µM (alpha1 adrenoceptor [10]) | Time (Mus musculus [11]) | Activity (Mus musculus [12]) | Time (Mus musculus [13]) | activity at 40 min, 0.0001 µM (alpha1 adrenoceptor [15])
1.8 nM | – | – | – | CCOc1ccccc1OCCN[C@H](C)Cc1ccc(OC)c(S(N)(=O)=O)c1 [TAMSULOSIN] | – | – | – | – | – | – | – | – | – | – | – | – | – | –
348 nM | – | – | – | CCN1/C(=C/c2ccc3cc(F)ccc3[n+]2CC)C=Cc2ccccc21.[I-] | 198.1 s | Toxic | Non-Toxic | – | – | – | – | – | Non-Toxic | – | 185.5 s | – | 113.5 s | –
577 nM | – | – | – | CCN1/C(=C/c2ccc3cc(Cl)ccc3[n+]2CC)C=Cc2ccccc21.[I-] | 189.3 s | Toxic | Non-Toxic | – | – | – | – | – | Non-Toxic | – | 189.2 s | – | 140.4 s | –
60 nM | 84% | -5% | 8% | CCN1/C(=C/c2ccc3ccccc3[n+]2CC)C=Cc2ccccc21.[I-] | 185.8 s | – | Non-Toxic | 81.2% | 12.6% | 44.6% | 13.3% | 16.6% | Toxic | 92.8% | – | – | 149.3 s | 100%

Further lines, the compound ahead of its results:

SMILES | IC50 [14] | activity at 40 min, 0.003 µM (alpha1 adrenoceptor [16]) | activity at 40 min, 30 µM (alpha1 adrenoceptor [17]) | activity at 40 min, 0.3 µM (alpha1 adrenoceptor [18]) | Time (Mus musculus [1]) | Activity (Mus musculus [2]) | Activity (Mus musculus [3]) | activity at 40 min, 0.01 µM (alpha1 adrenoceptor [4]) | activity at 40 min, 10 µM (alpha1 adrenoceptor [5]) | activity at 40 min, 0.1 µM (alpha1 adrenoceptor [6]) | activity at 40 min, 100 µM (alpha1 adrenoceptor [7]) | activity at 40 min, 1 µM (alpha1 adrenoceptor [8]) | Activity (Mus musculus [9]) | activity at 40 min, 0.001 µM (alpha1 adrenoceptor [10]) | Time (Mus musculus [11]) | Activity (Mus musculus [12]) | Time (Mus musculus [13]) | activity at 40 min, 0.0001 µM (alpha1 adrenoceptor [15])
CCN1/C(=C/c2ccc3cc(Br)ccc3[n+]2CC)C=Cc2ccccc21.[I-] | – | – | – | – | 190 s | Toxic | Non-Toxic | 102% | 1.3% | 67.7% | 0% | 43.3% | Non-Toxic | 100% | 171.3 s | Toxic | 179 s | –
Cc1ccnc2ccccc12 | – | – | – | – | – | – | – | 26.3% | 3% | 2.7% | 0% | 8.3% | – | 100% | – | – | – | –
CCN1/C(=C/c2ccc3cc(OC)ccc3[n+]2CC)C=Cc2ccccc21.[I-] | – | – | – | – | 135.7 s | Toxic | Non-Toxic | 97% | 1.7% | 81% | 1.3% | 23% | Non-Toxic | 100% | 167.2 s | Toxic | 203.1 s | –
CN1/C(=C\c2cc[n+](C)c3ccccc23)C=Cc2ccccc21.O=C([O-])C(F)(F)F | – | – | – | – | 165.3 s | Toxic | Non-Toxic | – | – | – | – | – | Non-Toxic | – | 200.8 s | Toxic | 150 s | –
CC(C)[n+]1ccc(/C=C2/C=Cc3ccccc3N2C)c2ccccc21.O=C([O-])C(F)(F)F | 1066 nM | – | – | – | 152.8 s | Toxic | Non-Toxic | 97.3% | 6.7% | 89.7% | 3.3% | 52.3% | Non-Toxic | 100% | 198.3 s | – | 170.3 s | 100%
